Here are results for 2 molecules from ChEMBL document CHEMBL1124666, “Novel linked antiviral and antitumor agents related to netropsin and distamycin: synthesis and biological evaluation” (1989).

A short description of experiment [1]: Inhibition of Moloney Murine Leukemia Associated Reverse Transcriptase. The class given is functional, Mus musculus.
Experiment [2] relates to Vaccinia virus. The experiment can be described thus: Minimum inhibitory concentration against vaccinia virus in HeLa cell cultures. The class given is functional. The conditions noted are these: Orthopoxvirus vaccinia.
The subject of experiment [3] is Vaccinia virus. The experiment can be described thus: Minimum inhibitory concentration against vaccinia virus embryonic skin muscle cell cultures. The format is functional. As to conditions: Orthopoxvirus vaccinia.
In experiment [4] the test system is Vaccinia virus. The experiment can be described thus: Minimum inhibitory concentration against Vaccinia virus. The class given is functional. The conditions noted are these: Orthopoxvirus vaccinia.
The test system of experiment [5] is Vaccinia virus. Kind of experiment: Minimum cytotoxic concentration against vaccinia virus in Vero cell cultures. The format is functional. The conditions noted are these: Orthopoxvirus vaccinia.
Experiment [6] has as its system Vesicular stomatitis virus. Kind of experiment: Minimum inhibitory concentration against Vesicular stomatitis virus. The format is functional.
Experiment [7] deals with Vaccinia virus. Kind of experiment: Minimum cytotoxic concentration against vaccinia virus in primary rabbit kidney cell cultures. The class given is functional. As to conditions: Orthopoxvirus vaccinia.
Experiment [8] relates to P388. Kind of experiment: Inhibitory effect on the proliferation of murine leukemia (P388) cells. The format is functional. As to conditions: Mus musculus, read-out: ID50 (the source's name).
Experiment [9] deals with Vaccinia virus. Kind of experiment: Minimum cytotoxic concentration against vaccinia virus against embryonic skin muscle cell cultures. The class given is functional. As to conditions: Orthopoxvirus vaccinia.
A short description of experiment [10]: Minimum cytotoxic concentration in primary rabbit kidney (PRK) cell cultures. The format is functional, Oryctolagus cuniculus.
Experiment [11] concerns Vaccinia virus. The experiment can be described thus: Minimum inhibitory concentration against vaccinia virus in primary rabbit kidney cell cultures of experiment 1. The conditions noted are these: Orthopoxvirus vaccinia. The format is functional.
Experiment [12] concerns Vaccinia virus. Kind of experiment: Minimum inhibitory concentration against vaccinia virus in Vero cell cultures of experiment 1. The format is functional. As to conditions: Orthopoxvirus vaccinia.
For experiment [13], the system named is Calf thymus DNA. The experiment can be described thus: Relative binding constant to calf thymus DNA. The format is nucleic-acid assay. As to conditions: Bos taurus. The method, boiled down: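 Ethidium displacement: Tris-EDTA buffer pH 8 with 1.3 μM ethidium bromide and calf thymus DNA (1.35 μM final); drug aliquots added, fluorescence read after a few minutes' equilibration (excitation 525 nm, emission 600 nm). Drug level giving 50% fluorescence decrease converted to relative binding constant taking ethidium binding constant as 10^7 M-1.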

Experiment [14] concerns Human alphaherpesvirus 2. The experiment can be described thus: Minimum inhibitory concentration against Herpes simplex virus 2(G). The format is functional.
Experiment [15] deals with Human alphaherpesvirus 1. The experiment can be described thus: Minimum inhibitory concentration against Herpes simplex virus 1(KOS). The class given is functional.
Experiment [16] concerns Vaccinia virus. The experiment can be described thus: Minimum cytotoxic concentration against vaccinia virus in HeLa cell cultures. As to conditions: Orthopoxvirus vaccinia. The class given is functional.
The test system of experiment [17] is Vaccinia virus. Kind of experiment: Minimum cytotoxic concentration against embryonic skin muscle cell cultures. The format is functional. The conditions noted are these: Orthopoxvirus vaccinia. The method, boiled down: (§1)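 Host cell cultures (primary rabbit kidney, HeLa, Vero, or E6SM embryonic skin-muscle cells, as named) exposed to compound. Minimum cytotoxic concentration taken as the concentration required to cause a microscopically detectable alteration of normal cell morphology.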

Experiment [18] deals with Vaccinia virus. The experiment can be described thus: Minimum inhibitory concentration against vaccinia virus in primary rabbit kidney cell cultures of experiment 2. The class given is functional, Orthopoxvirus vaccinia.
The test system of experiment [19] is PRK. The experiment can be described thus: Compound was evaluated for the minimum cytotoxic concentration in primary rabbit kidney (PRK) cell cultures. The format is functional. The conditions noted are these: Oryctolagus cuniculus. The method, boiled down: as §1
Experiment [20] concerns Vaccinia virus. Kind of experiment: Minimum cytotoxic concentration against Vero cell cultures. The format is functional. As to conditions: Orthopoxvirus vaccinia. The method, boiled down: as §1
In experiment [21] the test system is Vaccinia virus. Kind of experiment: Minimum cytotoxic concentration against HeLa cell cultures. The class given is functional. As to conditions: Orthopoxvirus vaccinia. The method, boiled down:
as §1

Experiment [22] relates to P388. Kind of experiment: Concentration which leads to inhibitory effect on the proliferation of murine leukemia (P388) cells. The class given is functional. As to conditions: Mus musculus, read-out: ID50 (the source's name). The method, boiled down: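 Murine P388 leukaemia cells grown in Fischer's medium with 10% fetal calf serum. Compounds dissolved in water, or sonicated and given as a suspension if poorly soluble. Cells seeded at 1 × 10^5 per well and grown 72 h at 37 °C in humidified 5% CO2 with drug. Viability read by MTT formazan optical density at 570 nm (reference 630 nm).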

Experiment [23] in a line: Inhibitory effect on the proliferation of human T-lymphoblast (Molt/4F ) cells. The format is functional. The conditions noted are these: read-out: ID50 (the source's name).
For experiment [24], the system named is L1210. The experiment can be described thus: Inhibitory effect on the proliferation of murine leukemia (L1210 ) cells. The class given is functional. As to conditions: Mus musculus, read-out: ID50 (the source's name).
The test system of experiment [25] is Vaccinia virus. The experiment can be described thus: Minimum cytotoxic concentration against primary rabbit kidney cell cultures. As to conditions: Orthopoxvirus vaccinia. The format is functional. The method, boiled down: as §1
The test system of experiment [26] is FM3A. The experiment can be described thus: Inhibitory effect on the proliferation of murine mammary carcinoma (FM3A ) cells. The format is functional. As to conditions: Mus musculus, read-out: ID50 (the source's name).
Experiment [27] relates to Vaccinia virus. The experiment can be described thus: Minimum inhibitory concentration against vaccinia virus in Vero cell cultures of experiment 2. The conditions noted are these: Orthopoxvirus vaccinia. The class given is functional.
The test system of experiment [28] is Raji. Kind of experiment: Inhibitory effect on the proliferation of human B lymphoblast (Raji ) cells. The format is functional. The conditions noted are these: read-out: ID50 (the source's name).

Molecule `Cl.Cl.Cn1cc(NC(=O)c2cc(NC(=O)CCCCCCCCCC(=O)Nc3cc(C(=O)Nc4cc(C(=O)NCCC(=N)N)n(C)c4)n(C)c3)cn2C)cc1C(=O)NCCC(=N)N` displayed an ID50 in [1] of 10.3 µg/mL. Moreover, the MIC in [2] was 20 µg/mL; in experiment [3], 0.2 µg/mL; in experiment [4], 2 µg/mL; in experiment [6], above 40 µg/mL; in [11] it was 2 µg/mL; in experiment [12], above 40 µg/mL. The results for the MIC in [14] and in experiment [15] were 20 µg/mL and above 10 µg/mL, respectively. Moreover, the MCC in experiment [5] was 100 µg/mL; in experiment [7] it was above 40 µg/mL; in experiment [9], above 40 µg/mL; in experiment [10], above 40 µg/mL; in experiment [16] it was 100 µg/mL. The IC50 in [8] worked out at 18 µg/mL. The molecule further yielded a Binding constant in experiment [13] of 1.9e+07 M⁻¹.

In turn, `Cl.Cl.Cn1cc(NC(=O)CCC(=O)Nc2cc(C(=O)NCCC(=N)N)n(C)c2)cc1C(=O)NCCC(=N)N` gave an ID50 in [1] above 400 µg/mL. For the same molecule, the MCC in [17] was above 400 µg/mL; in experiment [19] it was above 100 µg/mL; in [20], above 400 µg/mL; in [21], above 400 µg/mL; in experiment [25], above 400 µg/mL. The MIC in experiment [18] was above 400 µg/mL; in experiment [18] (Orthopoxvirus vaccinia, read-out: MIC), 400 µg/mL; in experiment [3], 70 µg/mL; in experiment [4], 20 µg/mL; in [6] it was above 100 µg/mL; in [11] it was 300 µg/mL. Also, the MIC in experiment [12] is above 400 µg/mL; in [14] it was above 40 µg/mL; in [15] it was above 100 µg/mL; in experiment [27] it was above 400 µg/mL. For the same molecule, the IC50 in experiment [22] was above 20 µg/mL; in experiment [23], above 100 µg/mL; in experiment [24], above 100 µg/mL; in [26], above 100 µg/mL; in [28], above 100 µg/mL.
